Experimental data: publication PMC6606825 (Journal of Ginseng Research, 2018)
Marks after values point to notes of the source that are not given here.

Test: Pharmacokinetics of CK and its metabolite 20
Type: in vivo, healthy Chinese volunteers
Method in brief: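 Healthy adults given one oral tablet dose fasting (overnight, or 10 h in a crossover food-effect arm); 30 subjects from the 100/200/400 mg groups were pooled with 24 from 200 mg fasting periods. Plasma was stored at −70°C, extracted with MTBE plus internal standards and assayed by LC-MS/MS. Cmax was observed and AUClast calculated by linear trapezoid, each divided by dose. The metabolite/parent ratio was also calculated. Genotyping used Sequenom MassARRAY, and log-transformed values were compared by one-way ANOVA.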

20(S)-PPD AUClast/D (CFTR rs2106155 CC, mean (SD)): 0.76 (0.87) | 20(S)-PPD Cmax/D (CFTR rs2106155 CC, mean (SD)): 0.02 (0.02) | Ratio 20(S)-PPD/CK AUClast/D (CFTR rs2106155 CC, mean (SD)): 3.73 (6.73) % | Ratio 20(S)-PPD/CK Cmax/D (CFTR rs2106155 CC, mean (SD)): 0.80 (1.29) % | 20(S)-PPD AUClast/D (CFTR rs2237726 CC, mean (SD)): 0.72 (0.85) | 20(S)-PPD Cmax/D (CFTR rs2237726 CC, mean (SD)): 0.02 (0.02) | Ratio 20(S)-PPD/CK AUClast/D (CFTR rs2237726 CC, mean (SD)): 3.53 (6.59) % | Ratio 20(S)-PPD/CK Cmax/D (CFTR rs2237726 CC, mean (SD)): 0.80 (1.27) % | 20(S)-PPD AUClast/D (CFTR rs2237726 CT, mean (SD)): 0.84 (0.78) | 20(S)-PPD Cmax/D (CFTR rs2237726 CT, mean (SD)): 0.03 (0.03) | Ratio 20(S)-PPD/CK AUClast/D (CFTR rs2237726 CT, mean (SD)): 4.43 (5.17) % | Ratio 20(S)-PPD/CK Cmax/D (CFTR rs2237726 CT, mean (SD)): 1.42 (2.13) % | 20(S)-PPD AUClast/D (CFTR rs2237726 TT, mean (SD)): 1.10 (0.47) | 20(S)-PPD Cmax/D (CFTR rs2237726 TT, mean (SD)): 0.03 (0.02) | Ratio 20(S)-PPD/CK AUClast/D (CFTR rs2237726 TT, mean (SD)): 7.40 (10.14) % | Ratio 20(S)-PPD/CK Cmax/D (CFTR rs2237726 TT, mean (SD)): 1.63 (2.04) % | 20(S)-PPD AUClast/D (CFTR rs4148711 AA, mean (SD)): 0.97 (0.49) | 20(S)-PPD Cmax/D (CFTR rs4148711 AA, mean (SD)): 0.04 (0.02) | Ratio 20(S)-PPD/CK AUClast/D (CFTR rs4148711 AA, mean (SD)): 5.87 (7.37) % | Ratio 20(S)-PPD/CK Cmax/D (CFTR rs4148711 AA, mean (SD)): 1.40 (1.51) % | 20(S)-PPD AUClast/D (CFTR rs4148711 AT, mean (SD)): 0.90 (0.98) | 20(S)-PPD Cmax/D (CFTR rs4148711 AT, mean (SD)): 0.03 (0.04) | Ratio 20(S)-PPD/CK AUClast/D (CFTR rs4148711 AT, mean (SD)): 4.70 (7.26) % | Ratio 20(S)-PPD/CK Cmax/D (CFTR rs4148711 AT, mean (SD)): 1.40 (2.23) % | 20(S)-PPD AUClast/D (CFTR rs4148711 TT, mean (SD)): 0.63 (0.57) | 20(S)-PPD Cmax/D (CFTR rs4148711 TT, mean (SD)): 0.02 (0.02) | Ratio 20(S)-PPD/CK AUClast/D (CFTR rs4148711 TT, mean (SD)): 2.87 (3.42) % | Ratio 20(S)-PPD/CK Cmax/D (CFTR rs4148711 TT, mean (SD)): 0.66 (0.71) % | 20(S)-PPD AUClast/D (NR1I2 rs1464602 AA, mean (SD)): 0.69 (0.50) | 20(S)-PPD Cmax/D (NR1I2 rs1464602 AA, mean (SD)): 0.02 (0.02) | Ratio 20(S)-PPD/CK AUClast/D (NR1I2 rs1464602 AA, mean (SD)): 3.33 (3.32) % | Ratio 20(S)-PPD/CK Cmax/D (NR1I2 rs1464602 AA, mean (SD)): 0.85 (0.79) % | 20(S)-PPD AUClast/D (NR1I2 rs1464602 AG, mean (SD)): 0.85 (0.89) | 20(S)-PPD Cmax/D (NR1I2 rs1464602 AG, mean (SD)): 0.03 (0.03) | Ratio 20(S)-PPD/CK AUClast/D (NR1I2 rs1464602 AG, mean (SD)): 3.45 (6.88) % | Ratio 20(S)-PPD/CK Cmax/D (NR1I2 rs1464602 AG, mean (SD)): 0.80 (1.32) % | 20(S)-PPD AUClast/D (NR1I2 rs1464602 GG, mean (SD)): 1.09 (1.05) | 20(S)-PPD Cmax/D (NR1I2 rs1464602 GG, mean (SD)): 0.04 (0.04) | Ratio 20(S)-PPD/CK AUClast/D (NR1I2 rs1464602 GG, mean (SD)): 7.81 (8.88) % | Ratio 20(S)-PPD/CK Cmax/D (NR1I2 rs1464602 GG, mean (SD)): 2.40 (3.04) % | 20(S)-PPD AUClast/D (NR1I2 rs1523127 AA, mean (SD)): 0.87 (0.86) | 20(S)-PPD Cmax/D (NR1I2 rs1523127 AA, mean (SD)): 0.03 (0.03) | Ratio 20(S)-PPD/CK AUClast/D (NR1I2 rs1523127 AA, mean (SD)): 4.60 (7.04) % | Ratio 20(S)-PPD/CK Cmax/D (NR1I2 rs1523127 AA, mean (SD)): 1.27 (1.98) % | 20(S)-PPD AUClast/D (NR1I2 rs1523127 CA, mean (SD)): 0.73 (0.52) | 20(S)-PPD Cmax/D (NR1I2 rs1523127 CA, mean (SD)): 0.02 (0.02) | Ratio 20(S)-PPD/CK AUClast/D (NR1I2 rs1523127 CA, mean (SD)): 3.64 (3.52) % | Ratio 20(S)-PPD/CK Cmax/D (NR1I2 rs1523127 CA, mean (SD)): 0.87 (0.80) % | 20(S)-PPD AUClast/D (NR1I2 rs1523127 CC, n = 1): 0.32 (−) ^2) | 20(S)-PPD Cmax/D (NR1I2 rs1523127 CC, n = 1): 0.01 (−) ^2) | Ratio 20(S)-PPD/CK AUClast/D (NR1I2 rs1523127 CC, n = 1): 1.14 (−) ^2) % | Ratio 20(S)-PPD/CK Cmax/D (NR1I2 rs1523127 CC, n = 1): 0.22 (−) ^2) % | 20(S)-PPD AUClast/D (NR1I2 rs2276707 CC, mean (SD)): 0.79 (0.54) | 20(S)-PPD Cmax/D (NR1I2 rs2276707 CC, mean (SD)): 0.03 (0.02) | Ratio 20(S)-PPD/CK AUClast/D (NR1I2 rs2276707 CC, mean (SD)): 5.07 (6.48) % | Ratio 20(S)-PPD/CK Cmax/D (NR1I2 rs2276707 CC, mean (SD)): 1.15 (1.37) % | 20(S)-PPD AUClast/D (NR1I2 rs2276707 CT, mean (SD)): 0.79 (0.77) | 20(S)-PPD Cmax/D (NR1I2 rs2276707 CT, mean (SD)): 0.03 (0.03) | Ratio 20(S)-PPD/CK AUClast/D (NR1I2 rs2276707 CT, mean (SD)): 3.49 (4.74) % | Ratio 20(S)-PPD/CK Cmax/D (NR1I2 rs2276707 CT, mean (SD)): 1.12 (1.87) % | 20(S)-PPD AUClast/D (NR1I2 rs2276707 TT, mean (SD)): 1.04 (1.19) | 20(S)-PPD Cmax/D (NR1I2 rs2276707 TT, mean (SD)): 0.03 (0.03) | Ratio 20(S)-PPD/CK AUClast/D (NR1I2 rs2276707 TT, mean (SD)): 5.91 (10.37) % | Ratio 20(S)-PPD/CK Cmax/D (NR1I2 rs2276707 TT, mean (SD)): 1.27 (1.99) % | 20(S)-PPD AUClast/D (NR1I2 rs2472682 AA, mean (SD)): 1.08 (1.14) | 20(S)-PPD Cmax/D (NR1I2 rs2472682 AA, mean (SD)): 0.04 (0.04) | Ratio 20(S)-PPD/CK AUClast/D (NR1I2 rs2472682 AA, mean (SD)): 7.47 (9.73) % | Ratio 20(S)-PPD/CK Cmax/D (NR1I2 rs2472682 AA, mean (SD)): 2.06 (2.76) % | 20(S)-PPD AUClast/D (NR1I2 rs2472682 CA, mean (SD)): 0.66 (0.50) | 20(S)-PPD Cmax/D (NR1I2 rs2472682 CA, mean (SD)): 0.02 (0.02) | Ratio 20(S)-PPD/CK AUClast/D (NR1I2 rs2472682 CA, mean (SD)): 2.12 (1.73) % | Ratio 20(S)-PPD/CK Cmax/D (NR1I2 rs2472682 CA, mean (SD)): 0.59 (0.51) % | 20(S)-PPD AUClast/D (NR1I2 rs2472682 CC, mean (SD)): 0.87 (0.59) | 20(S)-PPD Cmax/D (NR1I2 rs2472682 CC, mean (SD)): 0.03 (0.02) | Ratio 20(S)-PPD/CK AUClast/D (NR1I2 rs2472682 CC, mean (SD)): 5.01 (4.45) % | Ratio 20(S)-PPD/CK Cmax/D (NR1I2 rs2472682 CC, mean (SD)): 1.17 (0.97) % | 20(S)-PPD AUClast/D (NR1I2 rs6785049 AA, mean (SD)): 0.75 (0.59) | 20(S)-PPD Cmax/D (NR1I2 rs6785049 AA, mean (SD)): 0.03 (0.02) | Ratio 20(S)-PPD/CK AUClast/D (NR1I2 rs6785049 AA, mean (SD)): 5.90 (7.79) % | Ratio 20(S)-PPD/CK Cmax/D (NR1I2 rs6785049 AA, mean (SD)): 1.37 (1.63) % | 20(S)-PPD AUClast/D (NR1I2 rs6785049 AG, mean (SD)): 0.72 (0.54) | 20(S)-PPD Cmax/D (NR1I2 rs6785049 AG, mean (SD)): 0.03 (0.02) | Ratio 20(S)-PPD/CK AUClast/D (NR1I2 rs6785049 AG, mean (SD)): 2.64 (2.47) % | Ratio 20(S)-PPD/CK Cmax/D (NR1I2 rs6785049 AG, mean (SD)): 0.69 (0.58) % | 20(S)-PPD AUClast/D (NR1I2 rs6785049 GG, mean (SD)): 1.11 (1.21) | 20(S)-PPD Cmax/D (NR1I2 rs6785049 GG, mean (SD)): 0.04 (0.04) | Ratio 20(S)-PPD/CK AUClast/D (NR1I2 rs6785049 GG, mean (SD)): 6.66 (9.43) % | Ratio 20(S)-PPD/CK Cmax/D (NR1I2 rs6785049 GG, mean (SD)): 1.98 (2.90) % | 20(S)-PPD AUClast/D (NR1I2 rs7643645 AA, mean (SD)): 0.95 (0.87) | 20(S)-PPD Cmax/D (NR1I2 rs7643645 AA, mean (SD)): 0.03 (0.03) | Ratio 20(S)-PPD/CK AUClast/D (NR1I2 rs7643645 AA, mean (SD)): 5.31 (8.06) % | Ratio 20(S)-PPD/CK Cmax/D (NR1I2 rs7643645 AA, mean (SD)): 1.16 (1.57) % | 20(S)-PPD AUClast/D (NR1I2 rs7643645 AG, mean (SD)): 0.66 (0.76) | 20(S)-PPD Cmax/D (NR1I2 rs7643645 AG, mean (SD)): 0.03 (0.03) | Ratio 20(S)-PPD/CK AUClast/D (NR1I2 rs7643645 AG, mean (SD)): 3.34 (5.02) % | Ratio 20(S)-PPD/CK Cmax/D (NR1I2 rs7643645 AG, mean (SD)): 1.21 (2.09) % | 20(S)-PPD AUClast/D (NR1I2 rs7643645 GG, mean (SD)): 1.14 (0.42) | 20(S)-PPD Cmax/D (NR1I2 rs7643645 GG, mean (SD)): 0.04 (0.02) | Ratio 20(S)-PPD/CK AUClast/D (NR1I2 rs7643645 GG, mean (SD)): 4.98 (4.18) % | Ratio 20(S)-PPD/CK Cmax/D (NR1I2 rs7643645 GG, mean (SD)): 1.03 (0.83) %
Compound: CC(C)=CCC[C@](C)(O)[C@H]1CC[C@]2(C)[C@@H]1[C@H](O)C[C@@H]1[C@@]3(C)CC[C@H](O)C(C)(C)[C@@H]3CC[C@]12C [20(S)-PPD, 20(S)-protopanaxadiol]
